Results taken from ChEMBL document CHEMBL4602710 (ACS Med Chem Lett, 2020).
Converted amounts (≈) assume the structure as drawn. Values belong to the molecule of their own block, whether it stands above or below them. The source made the active and inactive calls. No cut-off for these calls is given here.

Legend:
[1] = Oral bioavailability in rat at 5 mg/kg; assay type: ADME, organism-based; settings: in vivo
[2] = Apparent permeability of compound in human Caco2 cells; assay type: ADME, cell-based; settings: Caco-2
[3] = Clearance in human liver microsomes; assay type: ADME, Microsome
[4] = Solubility of compound at pH 2; assay type: physicochemical; settings: buffer
[5] = Distribution coefficient, logD of compound; assay type: physicochemical; settings: octanol/water
[6] = target: T1, Tyrosine-protein kinase SYK (Homo sapiens, UniProt P43405); assay: Inhibition of SYK (unknown origin) using XL665-labeled peptide as substrate in presence of ATP measured after 30 mins by TR-FRET assay
[7] = target: T1, Tyrosine-protein kinase SYK; assay: Inhibition of SYK in human Ramos cells assessed as reduction in antihuman IgM F(ab)2-induced phosphorylation of BLNK at Y96 residue preincubated for 1 hr followed by antihuman IgM F(ab)2 stimulation for 5 mins by MSD high bind plate assay; assay type: cell-based
[8] = Solubility of compound at pH 7.4; assay type: physicochemical; settings: buffer
[9] = target: T1, Tyrosine-protein kinase SYK; assay: Inhibition of SYK in human whole blood assessed as reduction in anti-FCepsilonR1 mAb-induced basophil activation by measuring decrease in CD63 surface expression incubated for 60 mins followed by anti-FCepsilonR1 mAb stimulation for 20 mins by flow cytometry analysis; assay type: tissue-based
[10] = Efflux ratio of apparent permeability of compound in human Caco2 cells; assay type: ADME, cell-based; settings: Caco-2
Mus musculus [11] = assay: Protective activity in NZBWF1/J mouse SLE model assessed as increase in animal survival rate at 0.25%, po administered daily for 12 weeks measured at week 40; assay type: functional, organism-based
Procedure, shortened: (§1)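 Spontaneous lupus model in NZB/W F1 mice, treated for 12 weeks. Proteinuria score followed from weeks 28–40; survival assessed at week 40.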

[12] = Toxicity in human assessed as clinical abnormalities at 2 to 50 mg administered as single dose; settings: in vivo
Procedure, shortened: (§2)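 Healthy human volunteers received single doses of 2–50 mg or multiple doses of 15–50 mg; adverse events and laboratory abnormalities recorded.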

[13] = Apparent clearance in human hepatocytes; assay type: ADME, cell-based, Hepatocyte
[14] = AUC in human at 45 mg, po administered as single dose; assay type: ADME, organism-based; settings: in vivo
Procedure, shortened: (§3)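 Healthy human volunteers given a single oral 45 mg dose, either without pretreatment or after pretreatment with 20 mg omeprazole; plasma AUC compared.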

[15] = Volume of distribution at steady state in dog at 1 mg/kg, iv or 5 mg/kg, po; assay type: ADME, organism-based, Canis lupus familiaris; settings: in vivo, read-out: Vdss
[16] = Fraction unbound in human plasma; assay type: ADME, cell-free
[17] = Half life in dog at 1 mg/kg, iv or 5 mg/kg, po; assay type: ADME, organism-based, Canis lupus familiaris; settings: in vivo
[18] = Oral bioavailability in dog at 5 mg/kg; assay type: ADME, organism-based, Canis lupus familiaris; settings: in vivo
[19] = Fraction unbound in dog plasma; assay type: ADME, cell-free, Canis lupus familiaris
[20] = Half life in monkey at 1 mg/kg, iv or 5 mg/kg, po; assay type: ADME, organism-based, Macaca mulatta; settings: rhesus monkey, in vivo
[21] = Half life at steady state in human at 2 to 50 mg administered once daily; assay type: ADME; settings: in vivo, read-out: t1/2ss
[22] = Half life in rat at 1 mg/kg, iv or 5 mg/kg, po; assay type: ADME, organism-based; settings: in vivo
[23] = AUC in dog pretreated with pentagastrin; assay type: ADME, Canis lupus familiaris; settings: in vivo
[24] = Toxicity in human assessed as adverse events at 2 to 50 mg administered as single dose; settings: in vivo; procedure, shortened: as §2
Hepatocyte [25] = assay: Apparent clearance in dog hepatocytes; assay type: ADME, cell-based, Canis lupus familiaris
[26] = Oral bioavailability in monkey at 5 mg/kg; assay type: ADME, organism-based, Macaca mulatta; settings: rhesus monkey, in vivo
[27] = Toxicity in human assessed as clinical abnormalities at 15 to 50 mg administered as multiple doses; settings: in vivo; procedure, shortened: as §2
Mus musculus [28] = assay: Protective activity in NZBWF1/J mouse SLE model assessed as reduction in proteinuria at 0.25%, po administered daily for 12 weeks measured weekly from week 28-40; assay type: functional, organism-based; procedure, shortened: as §1
[29] = Volume of distribution at steady state in monkey at 1 mg/kg, iv or 5 mg/kg, po; assay type: ADME, organism-based, Macaca mulatta; settings: rhesus monkey, in vivo, read-out: Vdss
[30] = AUC in human at 45 mg, po administered as single dose pretreated with omeprazole; assay type: ADME, organism-based; settings: in vivo; procedure, shortened: as §3
[31] = Toxicity in human assessed as adverse events at 15 to 50 mg administered as multiple doses; settings: in vivo; procedure, shortened: as §2
[32] = Clearance in dog at 1 mg/kg, iv or 5 mg/kg, po; assay type: ADME, organism-based, Canis lupus familiaris; settings: in vivo
[33] = Apparent clearance in rat hepatocytes; assay type: ADME, cell-based, Hepatocyte
[34] = AUC in dog pretreated with famotidine; assay type: ADME, Canis lupus familiaris; settings: in vivo
[35] = Volume of distribution at steady state in rat at 1 mg/kg, iv or 5 mg/kg, po; assay type: ADME, organism-based; settings: in vivo, read-out: Vdss
[36] = target: Tyrosine-protein kinase JAK2 (Homo sapiens, UniProt O60674); assay: Inhibition of wild-type human partial length JAK2 JH1 catalytic domain (A829 to G1132 residues) expressed in mammalian expression system by Kinomescan method
Hepatocyte [37] = assay: Apparent clearance in monkey hepatocytes; assay type: ADME, cell-based, Macaca mulatta; settings: rhesus monkey
[38] = Clearance in rat at 1 mg/kg, iv or 5 mg/kg, po; assay type: ADME, organism-based; settings: in vivo
[39] = Clearance in monkey at 1 mg/kg, iv or 5 mg/kg, po; assay type: ADME, organism-based, Macaca mulatta; settings: rhesus monkey, in vivo
[40] = Fraction unbound in monkey plasma; assay type: ADME, cell-free, Macaca mulatta; settings: rhesus monkey
[41] = Fraction unbound in rat plasma; assay type: ADME, cell-free

Chain of Tyrosine-protein kinase JAK2 (O60674 whole entry, the tested form may be a part): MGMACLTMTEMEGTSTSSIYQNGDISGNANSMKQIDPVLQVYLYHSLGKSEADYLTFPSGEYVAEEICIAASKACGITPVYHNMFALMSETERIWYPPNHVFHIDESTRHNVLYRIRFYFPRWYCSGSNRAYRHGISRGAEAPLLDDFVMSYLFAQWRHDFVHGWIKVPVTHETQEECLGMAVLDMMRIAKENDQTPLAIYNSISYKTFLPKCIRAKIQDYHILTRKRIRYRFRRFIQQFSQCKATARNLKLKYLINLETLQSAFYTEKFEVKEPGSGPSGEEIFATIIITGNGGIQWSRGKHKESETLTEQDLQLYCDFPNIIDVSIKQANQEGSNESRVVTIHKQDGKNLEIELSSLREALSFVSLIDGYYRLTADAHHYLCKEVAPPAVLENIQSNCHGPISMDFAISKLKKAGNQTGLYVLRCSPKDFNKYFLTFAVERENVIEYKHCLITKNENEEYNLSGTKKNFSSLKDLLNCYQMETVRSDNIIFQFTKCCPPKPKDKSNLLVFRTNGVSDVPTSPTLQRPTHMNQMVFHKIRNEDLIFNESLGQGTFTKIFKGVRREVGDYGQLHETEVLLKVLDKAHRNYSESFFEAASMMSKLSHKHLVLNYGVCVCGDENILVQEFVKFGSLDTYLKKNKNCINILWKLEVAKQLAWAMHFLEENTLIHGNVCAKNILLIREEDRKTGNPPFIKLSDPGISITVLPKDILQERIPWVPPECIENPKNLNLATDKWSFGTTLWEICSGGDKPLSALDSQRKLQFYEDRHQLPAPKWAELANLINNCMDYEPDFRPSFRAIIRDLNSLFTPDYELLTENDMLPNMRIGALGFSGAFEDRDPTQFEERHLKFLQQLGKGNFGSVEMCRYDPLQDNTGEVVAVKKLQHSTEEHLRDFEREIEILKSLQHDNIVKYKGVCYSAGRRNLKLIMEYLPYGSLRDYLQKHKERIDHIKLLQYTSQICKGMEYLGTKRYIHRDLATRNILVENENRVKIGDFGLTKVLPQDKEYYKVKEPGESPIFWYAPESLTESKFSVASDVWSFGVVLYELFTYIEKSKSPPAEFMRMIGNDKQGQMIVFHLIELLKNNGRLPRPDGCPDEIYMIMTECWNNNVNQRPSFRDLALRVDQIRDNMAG

bioavailability [1]: 42%
Papp [2]: 5.5 ×10⁻⁶ cm/s
CLhep predicted [3]: 3 mL/min/kg
solubility [4]: > 100 µM
logD [5]: 1.9 to 2.7
IC50 [6]: 9.2 nM
EC50 [7]: 53 nM
solubility [8]: < 1 µM
EC50 [9]: 385 nM
efflux ratio [10]: 2.9
Structure (SMILES): c1cn2cc(-c3ccc4cn[nH]c4c3)nc(Nc3ccc(N4CCN(C5COC5)CC4)cc3)c2n1

Papp [2]: 0.4 ×10⁻⁶ cm/s
CLhep predicted [3]: < 1.83 mL/min/kg
solubility [4]: > 100 µM
IC50 [6]: 17.3 nM
EC50 [7]: 47 nM
solubility [8]: 49 µM (≈ 22.9 µg/mL)
EC50 [9]: 90 nM
efflux ratio [10]: 38
Structure (SMILES): c1cn2cc(-c3ccc4nc[nH]c4c3)nc(Nc3ccc(N4CCN(C5COC5)CC4)cc3)c2n1

bioavailability [1]: 21%
Papp [2]: 11 ×10⁻⁶ cm/s
CLhep predicted [3]: < 1.83 mL/min/kg
solubility [4]: > 100 µM
IC50 [6]: 7.8 nM
EC50 [7]: 86 nM
solubility [8]: 99 µM (≈ 48.1 µg/mL)
EC50 [9]: 79 nM
efflux ratio [10]: 3
Structure (SMILES): c1cn2cc(-c3cnc4c(n3)NCCO4)nc(Nc3ccc(N4CCN(C5COC5)CC4)cc3)c2n1

bioavailability [1]: 2%
Papp [2]: 0.5 ×10⁻⁶ cm/s
CLhep predicted [3]: 3.83 mL/min/kg
solubility [4]: 90 µM (≈ 42.2 µg/mL)
logD [5]: 1.9 to 2.7
IC50 [6]: 0.9 nM
EC50 [7]: 109 nM
solubility [8]: 78 µM (≈ 36.5 µg/mL)
EC50 [9]: 231 nM
efflux ratio [10]: 29
Structure (SMILES): CN(C)C[C@@H]1CN(c2ccc(Nc3nc(-c4ccc5cn[nH]c5c4)cn4ccnc34)cc2)CCO1

CLH(app) [13]: 0.83 mL/min/kg
AUC [14]: 6.19 µM·h
Vd [15]: 1.6 L/kg
fraction unbound [16]: 0.204
bioavailability [1]: 60%
half-life [17]: 5.3 h
bioavailability [18]: 100%
CLhep predicted [3]: < 1.83 mL/min/kg
fraction unbound [19]: 0.385
solubility [4]: > 100 µM
half-life [20]: 2.3 h
half-life [21]: 21.3 to 24.6 h
half-life [22]: 3.7 h
AUC [23]: 8.8 µM·h
CLH(app) (Hepatocyte [25]): 4.67 mL/min/kg
bioavailability [26]: 100%
logD [5]: 1.3
Vd [29]: 1.3 L/kg
AUC [30]: 6.46 µM·h
clearance [32]: 5.5 mL/min/kg
CLH(app) [33]: 23.3 mL/min/kg
AUC [34]: 10.2 µM·h
Vd [35]: 2.5 L/kg
solubility [8]: 99 µM (≈ 43.9 µg/mL)
IC50 [36]: 120 nM
CLH(app) (Hepatocyte [37]): 4.67 mL/min/kg
clearance [38]: 29.5 mL/min/kg
clearance [39]: 9.67 mL/min/kg
fraction unbound [40]: 0.322
fraction unbound [41]: 0.118
Structure (SMILES): Nc1cncc(-c2cn3ccnc3c(Nc3ccc(N4CCN(C5COC5)CC4)cc3)n2)n1 [LANRAPLENIB]
Activity (Mus musculus [11]): Active
Activity [12]: Non-Toxic
Activity [24]: Non-Toxic
Activity [27]: Non-Toxic
Activity (Mus musculus [28]): Active
Activity [31]: Non-Toxic

CLhep predicted [3]: 4 mL/min/kg
solubility [4]: 77 µM (≈ 34.8 µg/mL)
logD [5]: 1.9 to 2.7
IC50 [6]: 9 nM
EC50 [7]: 82 nM
solubility [8]: 3 µM (≈ 1.35 µg/mL)
EC50 [9]: 2180 nM
Structure (SMILES): c1cn2cc(-c3ccc4cn[nH]c4c3)nc(Nc3ccc(N4CC5(CCOCC5)C4)cc3)c2n1

CLhep predicted [3]: 11 mL/min/kg
solubility [4]: 88 µM (≈ 37.3 µg/mL)
logD [5]: 1.9 to 2.7
IC50 [6]: 5 nM
EC50 [7]: 63 nM
solubility [8]: < 1 µM
EC50 [9]: 1500 nM
Structure (SMILES): c1cn2cc(-c3ccc4cn[nH]c4c3)nc(Nc3ccc(N4CC5(COC5)C4)cc3)c2n1

CLhep predicted [3]: 8.17 mL/min/kg
solubility [4]: 26 µM (≈ 11.9 µg/mL)
logD [5]: 1.9 to 2.7
IC50 [6]: 19.5 nM
EC50 [7]: 33 nM
solubility [8]: 3 µM (≈ 1.38 µg/mL)
EC50 [9]: 1190 nM
Structure (SMILES): O=S1(=O)CCN(c2ccc(Nc3nc(-c4ccc5cn[nH]c5c4)cn4ccnc34)cc2)CC1

bioavailability [1]: 38%
CLhep predicted [3]: 4.17 mL/min/kg
solubility [4]: > 100 µM
IC50 [6]: 8.4 nM
EC50 [7]: 46.8 nM
solubility [8]: > 100 µM
EC50 [9]: 89 nM
Structure (SMILES): c1cn2cc(-c3cnc4c(c3)NCCO4)nc(Nc3ccc(N4CCN(C5COC5)CC4)cc3)c2n1

CLhep predicted [3]: 9.83 mL/min/kg
solubility [4]: < 1 µM
logD [5]: 1.9 to 2.7
IC50 [6]: 13.7 nM
EC50 [7]: 33 nM
solubility [8]: < 1 µM
EC50 [9]: 133 nM
Structure (SMILES): c1cn2cc(-c3ccc4cn[nH]c4c3)nc(Nc3ccc(N4[C@H]5COC[C@@H]4COC5)cc3)c2n1
